The data set in a line: Toxicity liver stage against HepG2, at 10uM. It is filed as cell-based. On the set-up: test concentration 10 uM, cell line HepG2-A16-CD81EGFP. The settings on record: human, HepG2-A16-CD81EGFP cells; read-out: INHIBITION
In outline:
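Uninfected HepG2-A16-CD81EGFP cells, 3 × 10^3 per well, 1536-well, plated on prespotted compound at 10 μM final, parasite-free screening media added to match infected plates; puromycin 10 μM positive, DMSO 0.5% negative; run in parallel with 48 h PbLuc assay at 37 °C, 5% CO2; viability by CellTiter-Glo luminescence, normalized to controls.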
`COCCOc1ccnc(-c2noc([C@@H]3CCCN3C)n2)c1`: the cytotoxicity at 10 µM is -7.18%.
For the molecule `CC(C)(C)CN1CCC[C@H]1c1nc(-c2cncnc2N)no1`, the cytotoxicity at 10 µM was -3.66%.
Consider `COC(=O)[C@@H]1Cc2c[nH]c3cccc(c23)[C@H](CC(C)C)N1`, for which the cytotoxicity at 10 µM amounted to 9.57%.
Turning to `CN1CCC(N[C@@H]2CO[C@H](CNC(=O)C3CCCC3)[C@H]2O)CC1`, the cytotoxicity at 10 µM is -4.63%.
Consider `CC[C@H]1CN2CC[C@H]1C[C@@H]2CNC(=O)c1ccco1`, for which the cytotoxicity at 10 µM was determined as 3.46%.
`CCOC(=O)[C@H]1[C@@H](O)C(=O)N(C)C12CCN(C(=O)OC)CC2`: the cytotoxicity at 10 µM is -0.817%.
The same measure for `CCOC(=O)CNC(=O)N1CCC(OC)c2ccccc2N(C)C(=O)C1` (stereo unspecified): 3.36%; for `COc1ccc2c3c1CN(S(C)(=O)=O)CC3=CC(C)(C)CO2`: 7.77%.
For `O=c1c(S(=O)(=O)N2CCCC2)cccn1Cc1ccccc1Cl`, the cytotoxicity at 10 µM was 2.96%.
Consider `Cc1cc(=O)n(CCNS(=O)(=O)c2ccc(F)c(Cl)c2)cn1`, for which the cytotoxicity at 10 µM amounted to 1.18%.
For `COc1ncccc1CN1CCc2[nH]nc(C(=O)N(C)C)c2C1`, the cytotoxicity at 10 µM amounted to 1.55%.
Take `CCOCC1c2c(ncn2C(C)C)CCN1C(=O)CC` (stereo unspecified): the cytotoxicity at 10 µM was 4.17%.
In the case of `Cc1cnc(N2CCC[C@@H]3CN(S(C)(=O)=O)C[C@@H]32)nc1`, the cytotoxicity at 10 µM stood at 9.34%.
The same measure for `CN1CCN([C@@H]2CN(C(=O)c3ccnnc3)[C@@H]3CCCO[C@H]23)CC1`: 7.16%.
Next, `CCS(=O)(=O)N1CCC2(CC1)CC(OCC1CC1)CO2` (stereo unspecified): 7.92%; `Cc1nc2[nH]cnc(NCCN3CCCC3)c-2n1`: -12%; `CCn1cc(C(=O)n2nc(C)cc2C)c(S(=O)(=O)N2CCCCC2)n1`: -3.81%.
As to `CCCC(C)(O)c1cc(C(N)=O)no1` (stereo unspecified), the cytotoxicity at 10 µM was -5.4%.
Next, `Cc1cc(NC(=O)CN2C(=O)CC(C)(C)c3ccccc32)no1`: -3.29%.
For `CCn1cc(CN2CCC(c3ncc(Cl)cc3S(C)(=O)=O)CC2)c(C)n1`, the cytotoxicity at 10 µM came out at 5.68%.
For `CN1CCN(CC2(O)CCCN(S(=O)(=O)c3cn[nH]c3)CC2)CC1` (stereo unspecified), the cytotoxicity at 10 µM was 2.25%.
For the molecule `CN(C)S(=O)(=O)N1CCC(c2ccnc(Nc3ccccn3)n2)C1` (stereo unspecified), the cytotoxicity at 10 µM was 3.25%.
`O=C(c1n[nH]c(=O)c2ccccc12)N1CCC(O)(CN2CCOCC2)C1` (stereo unspecified): the cytotoxicity at 10 µM is -1.39%.
Next, `Cc1ccc2c(c1C)OCC2NCc1cccc(C#N)c1` (stereo unspecified): 9.91%; `CCc1ccc(S(=O)(=O)Nc2cnccc2C)s1`: -3.63%.
The same measure for `CNc1ncc(C(=O)N2CCCC(Cc3ccccc3OC)C2)s1` (stereo unspecified): -0.094%; for `Cc1cc(C)n(CC(C)CNC(=O)N(C)Cc2cc(C)on2)n1` (stereo unspecified): -10.2%; for `COC(=O)CN(C(=O)c1cccc(F)c1Cl)c1cccc(C)n1`: 9.5%.
Next, `CCC1CN(CCCO)c2ccccc2O1` (stereo unspecified): -7.24%; `COC1CCCN(C(=O)NCc2ccc(C(=O)N(C)C(C)C)cc2)C1` (stereo unspecified): -24.8%.
Regarding `CN(C(=O)c1ccncc1F)c1ccccc1S(C)(=O)=O`, the cytotoxicity at 10 µM is 2.23%.
Take `COc1c(NS(=O)(=O)c2ccc(F)c(C)c2)c(C)nn1C`: the cytotoxicity at 10 µM was -6.33%.
In the case of `NCC1(c2cccc(C(F)(F)F)c2)CC1`, the cytotoxicity at 10 µM is -11.2%.
`COc1ccccc1N(C)S(=O)(=O)c1cc(C(=O)O)cs1`: the cytotoxicity at 10 µM is -5.82%.
`COc1ccccc1OCC(=O)NS(=O)(=O)c1ccc(Cl)cc1F`: the cytotoxicity at 10 µM worked out at 2.28%.
As for `CC(C)C1CN(C(=O)c2cccs2)CCS1` (stereo unspecified), the cytotoxicity at 10 µM is 1.24%.
Turning to `CC(CN1CCOCC1)NC(=O)c1cc(Cl)c2c(c1)OCO2` (stereo unspecified), the cytotoxicity at 10 µM was -2.35%.
Turning to `CCN(Cc1cccc(-c2ccncc2)c1)S(C)(=O)=O`, the cytotoxicity at 10 µM was -14%.
In the case of `CCN(CCc1nccs1)C(=O)c1ncoc1C`, the cytotoxicity at 10 µM was found to be 11.3%.
With `Cc1nc(CNc2ccc(C(=O)NCc3ccco3)cc2C)no1`, the cytotoxicity at 10 µM was determined as 5.38%.
`COc1ccc2c(OCC(=O)NC(C)(C)C)ccnc2c1`: the cytotoxicity at 10 µM is -2.04%.
In the case of `CCC(C)(C)NC(=O)Cn1nnc(CN(C)C(=O)c2ccccc2)n1`, the cytotoxicity at 10 µM stood at 9.74%.
For the molecule `CNC(=O)c1cc(C)ccc1NCc1cn2cc(C)ccc2n1`, the cytotoxicity at 10 µM was 8.45%.
`Cc1nnc(CN(Cc2ccc(Cl)c(Cl)c2)C(C)C)o1`: the cytotoxicity at 10 µM was determined as 4.91%.
For the molecule `CC(C)c1nnc2n1CCN(C(=O)c1ccc3c(c1)NC(=O)CO3)C2`, the cytotoxicity at 10 µM was determined as 7.07%.
For `CCN1CC(C(=O)NC(C)(C)CNC(=O)OC(C)(C)C)CC1=O` (stereo unspecified), the cytotoxicity at 10 µM was 7.79%.
On to `CCC(C)NC(=O)c1ccccc1-n1cnnn1` (stereo unspecified), for which the cytotoxicity at 10 µM is 13%.
The same measure for `CCN1Cc2c(C(=O)NC(C)C(C)C)ncn2-c2ccccc2S1(=O)=O` (stereo unspecified): -66.3%.
Next, `Cc1nc(NCC2CC2)nc2c1COCC21CCN(C(=O)NC(C)C)C1` (stereo unspecified): -83.2%; `CC(C)NC(=O)C1CN(C(=O)c2ccccc2)CC12CCOCC2` (stereo unspecified): -82.6%.
Take `CO[C@@H]1CC[C@H]2[C@H]1OCCN2C(=O)COc1ccc(F)cc1`: the cytotoxicity at 10 µM was 4.42%.
On to `CCNC(=O)[C@@H]1C[C@@H](NC(=O)CSC)CN1Cc1ccncc1`, for which the cytotoxicity at 10 µM is -1.87%.
The same measure for `C[C@@H]1CN(C(=O)c2cn(CCN3CCCCC3)nn2)C[C@H](C)O1`: 4.89%; for `CCN(CC)Cc1cc(C(=O)N2CCCC(CC)(C(=O)O)C2)c(C)o1` (stereo unspecified): 7.25%; for `CCCn1ccnc1-c1nccn1CCC(N)=O`: -10.3%.
`NC(=O)NCC(=O)N1CCCC(OCc2cccnc2)C1` (stereo unspecified): the cytotoxicity at 10 µM was -1.53%.
Take `CC(C)Oc1ccc2c(NC(=O)CNC(N)=O)nn(CC(F)(F)F)c2c1`: the cytotoxicity at 10 µM is -5.89%.
On to `CCN(Cc1cnc(-c2ccccn2)nc1)C1CCS(=O)(=O)C1` (stereo unspecified), for which the cytotoxicity at 10 µM was -5.24%.
As to `CC[C@@]1(O)CCN(c2ncc(Cl)cc2C(F)(F)F)C[C@H]1O`, the cytotoxicity at 10 µM worked out at 11.6%.
Turning to `c1cncc(NCCNC2CCSC2)c1` (stereo unspecified), the cytotoxicity at 10 µM is -3.22%.
For `CN(C)C(=O)CCC1CCCN(Cc2ccc(-c3cccnc3)cc2)C1` (stereo unspecified), the cytotoxicity at 10 µM turned out to be 4.96%.
For `COc1c(F)cc(F)cc1-c1nc2c([nH]1)CCNC2`, the cytotoxicity at 10 µM is 3.94%.
Next, `COc1cccc(-c2cc(NCCO)nc3[nH]ccc23)n1`: 4.46%.
As for `O=S1(=O)COCCN1Cc1ccc(F)c(F)c1`, the cytotoxicity at 10 µM stood at 3.42%.
For the molecule `CC(=O)NC(C(=O)N1CCn2cncc2C1)C(C)C` (stereo unspecified), the cytotoxicity at 10 µM was -14.7%.
For the molecule `Cc1nc[nH]c1-c1nccn1CCCN(C)C`, the cytotoxicity at 10 µM turned out to be 5.05%.
For the molecule `CCC(C)Sc1ncc(-c2c(C#N)c(N)nc3c2COCC3)cn1` (stereo unspecified), the cytotoxicity at 10 µM came to 15.1%.
The same measure for `Cc1nc2c(N3CCC(O)(Cn4ccnc4)CC3)ncnc2o1`: 6.35%.
For the molecule `O=C1CCC(C(=O)N(Cc2ccsc2)CC2CCCO2)=NN1` (stereo unspecified), the cytotoxicity at 10 µM was -7.97%.
With `CCN1CCCC(c2c(-c3ccccc3)ncn2Cc2csc(N)n2)C1` (stereo unspecified), the cytotoxicity at 10 µM was -0.386%.
The same measure for `O=C(C1CCC1)N1CC[C@]2(O)CCN(Cc3ncccn3)C[C@@H]2C1`: 3.97%.
Regarding `O=C(CN1CCNCC1)N1CC[C@@H](c2ccc3ccccc3c2)[C@H](O)C1`, the cytotoxicity at 10 µM was -8.9%.
Turning to `CCN(CCn1cccn1)Cc1nc(-c2ccccc2F)oc1C`, the cytotoxicity at 10 µM is 1.04%.
As for `CCOc1ncccc1CNC(=O)c1c(C)oc(C)c1C`, the cytotoxicity at 10 µM was -3.75%.
As to `Cc1nc(C)n(CC2CCCN2Cc2nc(-c3ccco3)no2)n1` (stereo unspecified), the cytotoxicity at 10 µM was -4.39%.
`CNS(=O)(=O)Cc1cccc(CNC(=O)Nc2cn[nH]c2)c1`: the cytotoxicity at 10 µM was -11.2%.
The same measure for `Cc1cnn(CC2CCCN2C(=O)CN(C)C2CC2)c1` (stereo unspecified): 3.63%; for `CNC(=O)c1ccc(S(=O)(=O)NCc2cccnc2N(C)C)cc1`: 1.59%.
On to `Cc1cc(C)n(C2CCCN(C(=O)Cc3ccc(C#N)cc3)C2)n1` (stereo unspecified), for which the cytotoxicity at 10 µM is -1.31%.
The same measure for `COc1ccc(CC(=O)N2CCCC(n3nc(C)cc3C)C2)cc1F` (stereo unspecified): -1.76%.
As to `O=C(c1cc(Cl)c2c(c1)OCO2)N1CCCC(n2cncn2)C1` (stereo unspecified), the cytotoxicity at 10 µM is -8.75%.
`CCN(Cc1nc2c(cnn2C)c(=O)[nH]1)c1ccc(F)cc1`: the cytotoxicity at 10 µM is -1.67%.
For `COc1ccc(COCC(O)CNC(=O)c2ccncc2)cc1` (stereo unspecified), the cytotoxicity at 10 µM is -5.31%.
As for `Cc1ccc(C)c(C(=O)N2CCN(C(=O)Cc3ccccn3)CC2)c1`, the cytotoxicity at 10 µM was -15.1%.
Regarding `Cc1cc(C)c(CNC(=O)NCC(c2ccccc2)N(C)C)c(=O)[nH]1` (stereo unspecified), the cytotoxicity at 10 µM was -3.19%.
Consider `CN(C)S(=O)(=O)c1ccc(CN2CCCC2c2ccc[nH]2)o1` (stereo unspecified), for which the cytotoxicity at 10 µM is -4.03%.
With `Cc1nn(CC(C)C)c(N(C)C)c1CNCc1cccc2c1OCO2`, the cytotoxicity at 10 µM is -10.2%.
Next, `CN1CCC(C(=O)NCc2nncn2-c2ccccc2)CC1=O` (stereo unspecified): -4.32%; `O=C(C1CCOCC1)N1CCc2ncc(CN3CCCC3)n2CC1`: -76.1%; `O=C(C1CCCO1)N1CCCC2(CCN(c3cccnc3)CC2)C1` (stereo unspecified): 2.68%.
The same measure for `COCCN1CCCn2cnc(CNC(=O)N(C)C)c2C1`: 4.47%; for `CN(C)CCN1C(=O)CCC12CCN(Cc1cccs1)CC2`: 3.88%.
For the molecule `O=C(NCc1ccccn1)[C@@H]1COC[C@H]2CN(C3CCOCC3)C[C@H]21`, the cytotoxicity at 10 µM is 2.52%.
The same measure for `O=C(CCc1ccccc1)N1C[C@@H]2CN(Cc3ccoc3)CCO[C@@H]2C1`: -77.8%.
In the case of `COc1ncccc1CN1C[C@H]2C[C@@H](C(=O)NCC3CC3)N(C)[C@H]2C1`, the cytotoxicity at 10 µM was -2.54%.
The same measure for `CC(C)=CCN1C[C@@H]2CC[C@H]1CN(CCC(=O)NCc1ccco1)C2`: -3.08%.

These data come from ChEMBL document CHEMBL4513216, “Probing the Open Global Health Chemical Diversity Library for Multistage-Active Starting Points for Next-Generation Antimalarials” (ACS Infect Dis, 2020).
